Data on 3 compounds can be found in ChEMBL document CHEMBL1148251, “Syntheses of sphingosine-1-phosphate analogues and their interaction with EDG/S1P receptors” (Bioorg Med Chem Lett, 2004).

Common to all, as to assay type: cell-based
For test [1], the target named is Sphingosine 1-phosphate receptor 1 (Homo sapiens) (UniProt P21453). As to the kind of experiment: Percent binding affinity to displace radioligand [3H]SIP from Sphingosine 1-phosphate receptor Edg-1 expressed in CHO cells. Summed up:
(§1)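 Whole transfected CHO cells (Edg-1, Edg-3 or Edg-5; mock-transfected control), confluent, rinsed twice in ice-cold buffer (20 mM Tris–HCl pH 7.5, 100 mM NaCl, 15 mM NaF, 0.4% BSA), then held on ice 90 min with 2 nM [3H]-S1P ± 1 µM test ligand. Unbound label washed off, cells solubilized in SDS/NaOH/Na2CO3, bound radioactivity counted by liquid scintillation; duplicate determinations, mean ± SD.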

Test [2] has as its target Sphingosine 1-phosphate receptor 3 (Homo sapiens) (UniProt Q99500). As to the kind of experiment: Percent binding affinity to displace radioligand [3H]SIP from EDG-3/S1P3 receptors expressed in CHO cells. An outline of the steps: as §1
Test [3] addresses Sphingosine 1-phosphate receptor 2 (Homo sapiens) (UniProt O95136). As to the kind of experiment: Percent binding affinity to displace radioligand [3H]-SIP from EDG-5/S1P2 receptors expressed in CHO cells. An outline of the steps: as §1

Chain of Sphingosine 1-phosphate receptor 1 (Homo sapiens) (P21453 whole entry): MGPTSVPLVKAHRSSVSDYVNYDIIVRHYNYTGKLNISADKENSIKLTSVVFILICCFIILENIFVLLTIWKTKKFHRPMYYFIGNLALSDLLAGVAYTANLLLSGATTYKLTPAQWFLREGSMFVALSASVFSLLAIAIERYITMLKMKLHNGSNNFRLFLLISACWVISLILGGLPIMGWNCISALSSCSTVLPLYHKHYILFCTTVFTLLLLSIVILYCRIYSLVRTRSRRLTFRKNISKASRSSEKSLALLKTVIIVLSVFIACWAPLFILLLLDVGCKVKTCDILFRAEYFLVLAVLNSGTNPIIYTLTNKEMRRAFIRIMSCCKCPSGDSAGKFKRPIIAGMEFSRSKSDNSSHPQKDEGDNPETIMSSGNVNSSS
Chain of Sphingosine 1-phosphate receptor 2 (Homo sapiens) (O95136 whole entry): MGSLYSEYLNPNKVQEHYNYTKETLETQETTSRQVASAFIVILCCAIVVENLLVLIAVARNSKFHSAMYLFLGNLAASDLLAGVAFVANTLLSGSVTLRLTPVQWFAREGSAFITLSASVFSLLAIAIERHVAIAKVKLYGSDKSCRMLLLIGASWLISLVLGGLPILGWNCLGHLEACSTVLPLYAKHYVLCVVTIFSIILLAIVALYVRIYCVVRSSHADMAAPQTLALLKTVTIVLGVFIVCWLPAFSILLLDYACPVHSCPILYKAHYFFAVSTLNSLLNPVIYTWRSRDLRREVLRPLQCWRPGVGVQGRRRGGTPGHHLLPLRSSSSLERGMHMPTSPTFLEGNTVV
Chain of Sphingosine 1-phosphate receptor 3 (Homo sapiens) (Q99500 whole entry): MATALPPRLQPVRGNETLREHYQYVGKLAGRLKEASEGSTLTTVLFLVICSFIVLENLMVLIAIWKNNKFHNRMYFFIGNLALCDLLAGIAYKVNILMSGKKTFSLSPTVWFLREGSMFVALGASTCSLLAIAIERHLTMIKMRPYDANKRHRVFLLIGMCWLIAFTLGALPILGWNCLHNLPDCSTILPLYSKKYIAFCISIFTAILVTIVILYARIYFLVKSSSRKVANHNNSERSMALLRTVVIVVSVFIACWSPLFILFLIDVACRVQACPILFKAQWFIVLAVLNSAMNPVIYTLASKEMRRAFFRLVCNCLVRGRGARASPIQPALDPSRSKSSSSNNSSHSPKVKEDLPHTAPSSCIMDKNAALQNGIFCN

`CCCCCCCCCCCCC/C=C/[C@@H](O)[C@H](COP(=O)(O)O)NC` had a % binding in test [1] of 55.1%.
On the same count and under the same terms, next, `CCCCCCCCCCCCC/C=C/[C@@H](O)[C@H](COP(=O)(O)O)NCC`: 51.4%.
As to `CCCCCCCCCCCCCC[C@@H](N)COP(=O)(O)O`, the % binding amounted to 82% in test [2] and 84% in test [3].
